system: MDR1; test: Apparent permeability from apical to basal side of MDCK cells expressing MDR1; type: ADME, cell-based, Canis lupus familiaris; details: dog
In short: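 MDCK cells transfected with the MDR1 gene were used to assess whether compounds are MDR1 transporter substrates.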

Structure (SMILES)	Papp A→B [×10⁻⁶ cm/s]
CC(F)(F)CN1CCOc2c(nn(-c3ccccc3Cl)c2-c2ccc(Cl)cc2)C1=O	7.1
O=C(NC1CCCOc2c1nn(-c1ccccc1Cl)c2-c1ccc(Cl)cc1)C1CCOCC1 (racemic)	6.8
CCNC(=O)NC1CCCOc2c1nn(-c1ccccc1Cl)c2-c1ccc(Cl)cc1 (racemic)	6.3
O=C(NC1CCCOc2c1nn(-c1ccccc1Cl)c2-c1ccc(Cl)cc1)c1ccon1 (racemic)	6.6
O=C(NC1CCCOc2c1nn(-c1ccccc1Cl)c2-c1ccc(Cl)cc1)c1ccno1 (racemic)	3.2
O=C(NC1CCCOc2c1nn(-c1ccccc1Cl)c2-c1ccc(Cl)cc1)c1cnon1 (racemic)	3
O=C1CCCN1C1CCCOc2c1nn(-c1ccccc1Cl)c2-c1ccc(Cl)cc1 (racemic)	11.2

Other lines, results leading:

Papp A→B [×10⁻⁶ cm/s]	Structure (SMILES)
8.4	CC(C)C(=O)N[C@@H]1CCCOc2c1nn(-c1ccccc1Cl)c2-c1ccc(Cl)cc1
6.5	CCOCC(=O)NC1CCCOc2c1nn(-c1ccccc1Cl)c2-c1ccc(Cl)cc1 (configuration not stated)
1	N#CC1(C(=O)NC2CCCOc3c2nn(-c2ccccc2Cl)c3-c2ccc(Cl)cc2)CC1 (configuration not stated)
14.1	CC(=O)NC1CCCOc2c1nn(-c1ccccc1Cl)c2-c1ccc(Cl)cc1 (racemic)
12.1	CCC(=O)NC1CCCOc2c1nn(-c1ccccc1Cl)c2-c1ccc(Cl)cc1 (racemic)
6.9	CC(C)C(=O)NC1CCCOc2c1nn(-c1ccccc1Cl)c2-c1ccc(Cl)cc1 (racemic)
9.1	COCC(=O)NC1CCCOc2c1nn(-c1ccccc1Cl)c2-c1ccc(Cl)cc1 (racemic)
9.1	COC(=O)NC1CCCOc2c1nn(-c1ccccc1Cl)c2-c1ccc(Cl)cc1 (racemic)
2.7	CS(=O)(=O)CC(=O)NC1CCCOc2c1nn(-c1ccccc1Cl)c2-c1ccc(Cl)cc1 (racemic)

system: not listed separately; test: 1-Octanol-sodium phosphate buffer partition coefficient, log D of the compound at pH 7.4 after 24 hrs by shake flask method; type: physicochemical; details: not given

logD at 24 h	Structure (SMILES)
4.1	CC(F)(F)CN1CCOc2c(nn(-c3ccccc3Cl)c2-c2ccc(Cl)cc2)C1=O

Reference: ChEMBL document CHEMBL2062446, “Design of a Potent CB1 Receptor Antagonist Series: Potential Scaffold for Peripherally-Targeted Agents” (ACS Med Chem Lett, 2012)
